According to article PMC7069368 (MedChemComm, 2019):
“Also recorded” adds a separate entry of the source. Marks after values point to notes of the source that are not given here.

Tests used:
HeLa cells = conditions: 10 μM compound; % of cell growth; data provided from previous studies ref 10, 11; cited from earlier work
[1] = Thermodynamic solubility assay; type: physicochemical; conditions: in vitro ADME, data not shown
Method in brief: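 Solid test compound (0.2–0.5 mg) was saturated in PBS and shaken at 900 rpm, room temperature, for 48 h. It was centrifuged 30 min at 10 000×g, 23 °C. The supernatant was diluted 10–1000× in acetonitrile/H₂O (50/50) in two steps and quantified by LC-MS/MS.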

[2] = Ames test; cited from earlier work
Caco-2 cell monolayers = test: Caco-2 permeability; conditions: in vitro ADME, data not shown
Method in brief: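 Caco-2 monolayers (passage 94–105) were grown on permeable filters and used on day 21 after seeding. Filters were washed with pre-warmed HBSS. Drug solution (1 μM, prewarmed to 37 °C) was applied as donor to the apical or basolateral side. Both chambers were at pH 7.4.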

Pharmacokinetics in mice = type: in vivo; conditions: mouse, PO 10 mg kg^–1 in lipid emulsion
Method in brief: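 Female C3H mice (9-week C3H/HeOuJ or 22-week C3H/HeJ, by compound) got 10 mg kg⁻¹ as a 100 μL gavage, three per dose and route. The vehicle was 55% capmul, 15% akomed, 15% ethanol and 15% cremophor, emulsified with lukewarm water. Tail-vein blood (20 μL) was taken at 0.5, 1, 2, 4, 8 and 24 h and mixed with acetonitrile. It was methanol-extracted and quantified against spiked blank mouse blood standards.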

[3] = tested on: C. trachomatis serovar L2; test: Reinfect assay; type: cell-based, Chlamydia trachomatis
Method in brief: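 HeLa 229 cells were infected with serovar L2 EBs in HBSS at MOI 0.3–0.5. Test compound (2.5 or 1 μM in RPMI) was added at 1 h, then incubated 44–48 h. Cells were lysed with cold water, and EBs in SPG were 10-fold serially diluted onto fresh HeLa cells. After 44–46 h, cells were methanol-fixed and stained (anti-Chlamydia/FITC, DAPI). IFUs were counted by automated microscopy and given as % of DMSO control. Three independent experiments, duplicates.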

C. trachomatis serovar D = test: C. trachomatis in vivo infection model; design: species or system mouse
Method in brief: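 Female C3H/HeJ mice, 8 weeks old, got 2.4 mg medroxyprogesterone acetate s.c. 10 and 3 days pre-infection. Vaginal mucus was swabbed away before intravaginal inoculation (5000 […], 10 μL SPG), with 30 min inverted under anaesthesia. Gavage of 100 μL of 2.33 mg mL⁻¹ in capmul/akomed/cremophor/EtOH water emulsion (n=9), vehicle alone (n=9), or 2 mg mL⁻¹ doxycycline (n=6) began at 10 h, then every 12 h for 7 days.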

Row | Structure (SMILES) | HeLa viability 10 μM (%) (HeLa cells) | Mutagenic potential [2] | Oral uptake / oral data (in words) (Pharmacokinetics in mice) | other results
1 | Nc1c(Cc2cccc3ccccc23)c(C2CC2)c2n(c1=O)C(C(=O)Nc1ccccc1)CS2 (stereo not drawn) [Compound 2] | 101 ± 3 ^a % | no mutagenic potential |  | Solubility (in words) [1]: poor solubility; Permeability (in words) (Caco-2 cell monolayers): moderate permeability
2 | Nc1c(Cc2cccc3ccccc23)c(C2CC2)c2n(c1=O)C(n1cc(-c3ccccc3)nn1)CS2 (stereo not drawn) [Compound 3] | 105 ± 4 ^a % | no mutagenic potential | too low to be able to be quantified | 
3 | COc1c(Cc2cccc(C)c2C)cc(=O)n2c1SCC2C(=O)Nc1cc(C)cc(F)c1 (stereo not drawn) [Compound 18, 7-(2,3-Dimethylbenzyl)-N-(3-fluoro-5-methylphenyl)-8-methoxy-5-oxo-2,3-dihydrothiazolo[3,2-a]pyridine-3-carboxamide] |  |  | too low to allow for proper determination of pharmacokinetic parameters; also recorded: too low to be able to be quantified | 
4 | O=C(Nc1ccccc1)C1CSc2c(C3CC3)c(Cc3cccc4ccccc34)cc(=O)n21 (stereo not drawn) [Compound 24, 8-cyclopropyl-7-(naphthalen-1-ylmethyl)-5-oxo-N-phenyl-3,5-dihydro-2H-thiazolo[3,2-a]pyridine-3-carboxamide] | 100 ± 4 ^a % |  |  | 
5 | CS(=O)(=O)Nc1c(Cc2cccc3ccccc23)cc(=O)n2c1SCC2C(=O)Nc1ccccc1 (stereo not drawn) [Compound 30, 8-(Methylsulfonamido)-7-(naphthalen-1-ylmethyl)-5-oxo-N-phenyl-2,3-dihydrothiazolo[3,2-a]pyridine-3-carboxamide] |  |  |  | Concentrations inhibiting C. trachomatis infectivity (in words) [3]: low micromolar concentrations; Effect on vaginal C. trachomatis infection (IFUs per vaginal swab) (C. trachomatis serovar D; C3H/HeJ mice, 10 mg kg^–1 oral gavage twice a day for 7 days): the course of infection was not improved; also recorded: did not affect vaginal C. trachomatis infection; Tolerability (vital signs) (C. trachomatis serovar D; mice, 10 mg kg^–1 oral gavage twice a day): no negative vital signs
